Measured values published in ChEMBL document CHEMBL4428034, “Bioactive Isoprenoid-Derived Natural Products from a Dongsha Atoll Soft Coral Sinularia erecta” (J Nat Prod, 2016).

Columns and labels:
Neutrophil [1] = assay: Anti-inflammatory activity in FMLP/CB-stimulated human neutrophils assessed as inhibition of elastase release at 10 uM preincubated for 5 mins followed by FMLP/CB stimulation for 10 mins using MeO-Suc-Ala-Ala-Pro-Val-p-nitroanilide as substrate relative to control; assay type: functional
Procedure, shortened: (§1)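 Percent inhibition at 10 μM relative to control in fMLP/CB-stimulated human neutrophils. Values are mean ± SEM (n = 3), with significance tested against the control value.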

Neutrophil [2] = assay: Anti-inflammatory activity in FMLP/CB-stimulated human neutrophils assessed as inhibition of elastase release preincubated for 5 mins followed by FMLP/CB stimulation for 10 mins using MeO-Suc-Ala-Ala-Pro-Val-p-nitroanilide as substrate; assay type: functional, cell-based
Procedure, shortened: (§2)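 In fMLP/CB-stimulated human neutrophils, IC50 was taken as the concentration giving 50% inhibition. Values are mean ± SEM (n = 3).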

Neutrophil [3] = assay: Anti-inflammatory activity in FMLP/CB-stimulated human neutrophils assessed as inhibition of superoxide generation at 10 uM preincubated for 5 mins followed by cytochalasin B and FMLP stimulation for 3 mins and 10 mins respectively by ferricytochrome c reduction based assay relative to control; assay type: functional; procedure, shortened: as §1
K562 = assay: Cytotoxicity against human K562 cells assessed as growth inhibition after 3 days by alamar blue assay; assay type: functional, cell-based; conditions: K562, 72 h
Neutrophil [4] = assay: Anti-inflammatory activity in FMLP/CB-stimulated human neutrophils assessed as inhibition of superoxide generation preincubated for 5 mins followed by cytochalasin B and FMLP stimulation for 3 mins and 10 mins respectively by ferricytochrome c reduction based assay; assay type: functional, cell-based; procedure, shortened: as §2
MOLT-4 = assay: Cytotoxicity against human MOLT4 cells assessed as growth inhibition after 3 days by alamar blue assay; assay type: functional, cell-based; conditions: MOLT-4, 72 h
Procedure, shortened: (§3)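 Cells were seeded at 5 × 10^3 to 1 × 10^4 per well and kept in a humidified 5% CO2 incubator. After 3 days in culture, Alamar Blue was added for 4 h and absorbance read at 595 nm. IC50 is the concentration that reduced cell growth by 50%.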

CCRF-CEM = assay: Cytotoxicity against human CCRF-CEM cells assessed as growth inhibition after 3 days by alamar blue assay; assay type: functional, cell-based; conditions: 72 h; procedure, shortened: as §3

| SMILES | inhibition at 10 µM (Neutrophil [1]) | IC50 (Neutrophil [2]) | inhibition at 10 µM (Neutrophil [3]) | IC50 (K562) | IC50 (Neutrophil [4]) | IC50 (MOLT-4) | IC50 (CCRF-CEM) |
| --- | --- | --- | --- | --- | --- | --- | --- |
| C=C(C)C(CCC(C)=O)C[C@@H]1O[C@@]1(C)C/C=C/C(C)=O (stereo partly specified) | 17% | > 10 µM | 13% | 8.6 µM | > 10 µM | 9.7 µM | – |
| C=C(C)[C@@H]1CCC2=C[C@H](C[C@@]3(C)CC(=O)[C@H](CC(=O)C1)O3)OC2=O | 19% | > 10 µM | 15% | – | > 10 µM | – | – |
| C=C(C(=O)OC)[C@H]1CC(=O)C[C@@H]2O[C@@H]3[C@H](C[C@](C)(O)CC2=O)OC(=O)[C@@]32O[C@@H]2C1 | 93% | 3.8 µM | 55% | – | 8.5 µM | – | – |
| C=C(C)[C@@H]1CCC(=C)[C@@H](OO)CCC(=C)[C@H]2CC[C@@](C)(O2)[C@@H](O)C1 | 33% | > 10 µM | 24% | 9.2 µM | > 10 µM | – | – |
| C=C(C)[C@H]1CC(=O)[C@@H]2[C@@H](C1)[C@H]1C(=O)O[C@H]3C[C@@]4(C)O[C@@H]2C(=O)[C@H]4[C@@H]13 | 18% | > 10 µM | 16% | – | > 10 µM | – | – |
| COC(=O)[C@@]1(CCl)O[C@@]2(O)C[C@H]1C[C@@H](O)[C@]13O[C@H]1[C@H](C[C@@]1(C)CC(=O)[C@H](C2)O1)OC3=O | 14% | > 10 µM | 7% | – | > 10 µM | – | – |
| C=C(C)[C@@H]1C[C@H]2O[C@](O)(C1)C[C@@H](OC(C)=O)C(=O)/C=C(/C)C[C@@H]1OC(=O)[C@]23O[C@@H]13 | 113% | 0.9 µM | 100% | – | 2.3 µM | – | – |
| CCCCCCCCC/C(C)=C\C(=O)NCCc1ccc(O)cc1 | 102% | 1 µM | 48% | – | > 10 µM | 9.7 µM | 6.3 µM |
| CC[C@H](Nc1ncnc2[nH]cnc12)c1nc2cccc(F)c2c(=O)n1-c1ccccc1 [IDELALISIB] | 100% | 0.3 µM | 103% | – | 0.07 µM | – | – |
